# Data: ChEMBL document CHEMBL4480465, “Anti-inflammatory Mono- and Dimeric Sorbicillinoids from the Marine-Derived Fungus Trichoderma reesei 4670” (J Nat Prod, 2019)
# Calls of active or inactive are those of the source. The rule behind the calls is not given here.
# Key:
# MCF7 = assay: Cytotoxicity against human MCF7 cells by MTT assay; format: functional, cell-based
# HeLa = assay: Cytotoxicity against human HeLa cells by MTT assay; format: functional, cell-based
# HepG2 = assay: Cytotoxicity against human HepG2 cells by MTT assay; format: functional, cell-based
# RAW264.7 [1] = assay: Antiinflammatory activity against mouse RAW264.7 cells assessed as inhibition of LPS-induced nitric oxide production measured after 24 hrs; format: functional, cell-based; settings: RAW264.7, 24 h
# How it was run: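 RAW264.7 cells seeded at 5 × 10^4 per well and grown 24 h, then given LPS (1 μg/mL) together with graded compound concentrations (DMSO stocks) for 24 h. NO in the medium was read with nitric oxide detection reagents I and II, measuring absorbance at 540 nm. IC50 came from normalized response–variable slope curve fits, mean of n = 3.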
# RAW264.7 [2] = assay: Cytotoxicity against mouse RAW264.7 cells by MTT assay; format: cell-based
Structure (SMILES),Activity (MCF7),Activity (HeLa),Activity (HepG2),IC50 (RAW264.7 [1]),IC50 (RAW264.7 [2])
C/C=C/C=C/C(O)=C1/C(=O)[C@]2(C)C(=O)[C@@](C)(O)[C@H]1[C@@H]1CC(=O)N(C)[C@@H]12,inactive,inactive,inactive,> 50 µM,> 50 µM
C/C=C/[C@@H](O)CC(=O)c1cc(C)c(O)cc1O,inactive,inactive,inactive,12 µM,> 50 µM
C/C=C/CCC(=O)C1=C(O)[C@@]2(C)[C@H]3\C(=C(O)/C=C/C=C/CO)C(=O)C(C)=C(O)[C@@]3(C)O[C@@]2(O)[C@@](C)(O)C1,inactive,inactive,inactive,22 µM,> 50 µM
COc1ccc2c(c1)c(CC(=O)O)c(C)n2C(=O)c1ccc(Cl)cc1 [INDOMETHACIN],,,,41 µM,> 50 µM
Cc1cc(C(=O)CC/C=C/CO)c(O)cc1O,inactive,inactive,inactive,0.94 µM,> 50 µM
Cc1cc2c(c(C)c1O)O[C@H](CCCO)CC2=O,inactive,inactive,inactive,38 µM,> 50 µM
C/C=C/C=C/C(O)=C1\C(=O)C(C)=C(O)[C@@]2(C)O[C@@]3(O)[C@@](C)(O)CC4=C(O[C@@H](/C=C/C)CC4=O)[C@@]3(C)[C@@H]12,inactive,inactive,inactive,22 µM,> 50 µM
Cc1cc(C(=O)/C=C/C=C/CO)c(O)c(C)c1O,inactive,inactive,inactive,6.8 µM,> 50 µM
Cc1cc(C(=O)CCC(=O)O)c(O)c(C)c1O,inactive,inactive,inactive,> 50 µM,> 50 µM
C/C=C/C=C/C(O)=C1\C[C@](C)(O)[C@]2(O)O[C@]3(C)C(O)=C(C)C(=O)/C(=C(O)/C=C/C=C/C)[C@@H]3[C@]2(C)C1=O,inactive,inactive,inactive,9.9 µM,> 50 µM
C/C=C/C=C/C(O)=C1\C[C@](C)(O)[C@]2(O)O[C@]3(C)C(O)=C(C)C(=O)/C(=C(O)/C=C/C=C/CO)[C@@H]3[C@]2(C)C1=O,inactive,inactive,inactive,6.1 µM,> 50 µM
Cc1cc(C(=O)CCC(=O)O)c(O)cc1O,inactive,inactive,inactive,> 50 µM,> 50 µM
C/C=C/CCCc1cc(C)c(O)cc1O,inactive,inactive,inactive,13 µM,> 50 µM
CC1=C(O)[C@@]2(C)O[C@@]3(O)[C@@](C)(O)CC(C(=O)CC/C=C/CO)=C(O)[C@@]3(C)[C@H]2\C(=C(O)/C=C/C=C/CO)C1=O,inactive,inactive,inactive,24 µM,> 50 µM
Cc1c(O)c(O)cc(C(=O)CC/C=C/CO)c1O,inactive,inactive,inactive,6.1 µM,> 50 µM
Cc1cc2c(c(C)c1O)O[C@H](/C=C/CO)CC2=O,inactive,inactive,inactive,8.5 µM,> 50 µM
Cc1cc(C(=O)CC/C=C/C(=O)O)c(O)cc1O,inactive,inactive,inactive,> 50 µM,> 50 µM
C/C=C/CCC(=O)c1cc(C)c(O)cc1O [SOHIRNONE A],inactive,inactive,inactive,14 µM,> 50 µM
CC1=C(O)[C@@]2(C)O[C@@]3(O)[C@@](C)(O)C\C(=C(O)/C=C/C=C/CO)C(=O)[C@@]3(C)[C@H]2\C(=C(O)/C=C/C=C/CO)C1=O,inactive,inactive,inactive,> 50 µM,> 50 µM
Cc1cc(C(=O)CCCCCO)c(O)cc1O,inactive,inactive,inactive,> 50 µM,> 50 µM
C/C=C/C=C/C(O)=C1\C(=O)C(C)=C(O)[C@@]2(C)O[C@@]3(O)[C@@](C)(O)CC4=C(O[C@H](/C=C/C)CC4=O)[C@@]3(C)[C@@H]12,inactive,inactive,inactive,32 µM,> 50 µM
Cc1c(O)ccc(C(=O)C[C@@H]2CC[C@H]([C@H](C)O)O2)c1O,inactive,inactive,inactive,> 50 µM,> 50 µM
C/C=C/C=C/C(O)=C1/C(=O)C(C)=C(O)[C@@]2(C)O[C@@]3(O)[C@@](C)(O)CC(C(=O)CC/C=C/C)=C(O)[C@@]3(C)[C@@H]12,inactive,inactive,inactive,5.9 µM,> 50 µM
Cc1cc(C(=O)CC/C=C/CO)c(O)c(C)c1O,inactive,inactive,inactive,2.9 µM,> 50 µM
C/C=C/C=C/C(=O)c1c(O)c(C)cc(C)c1O,inactive,inactive,inactive,3.3 µM,> 50 µM
